# CSN deneddyl inh: CSN deneddylation inhibition; Q92905; Purified CSN, SCF-Nedd8-OG deneddylation, fluorescence polarization; inhibition, % at 12.5 µM; 360,000 compounds, 0.38% hits; AID 651999;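 active means pattern-corrected inhibition above about 35%, with an unprinted fluorescence ratio check between 0.5 and 1.5, limit read from the data, passing the limit was not always enough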;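 further: 0% = enzyme with substrate and 100% = substrate without enzyme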
# Target sequence (Q92905 whole entry, looked up, one chain of several): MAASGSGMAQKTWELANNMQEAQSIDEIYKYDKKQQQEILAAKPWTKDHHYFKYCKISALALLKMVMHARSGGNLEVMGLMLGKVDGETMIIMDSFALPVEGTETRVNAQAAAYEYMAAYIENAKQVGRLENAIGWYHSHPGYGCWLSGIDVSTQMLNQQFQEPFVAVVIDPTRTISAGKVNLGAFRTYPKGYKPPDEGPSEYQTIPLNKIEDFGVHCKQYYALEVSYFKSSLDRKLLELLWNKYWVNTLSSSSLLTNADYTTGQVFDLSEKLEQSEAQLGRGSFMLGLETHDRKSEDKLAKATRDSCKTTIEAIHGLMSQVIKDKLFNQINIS
#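 Test system: Human Csn5 produced in HEK293T cells | Compound: 12.5 µM single point | Times: 90 min, room temperature | Signal: Fluorescence polarization readout | Read-out basis: % inhibition of substrate cleavage by Csn5 | Controls: no-enzyme wells high, enzyme-with-substrate wells low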
# aDG glyco up: increases alpha dystroglycan glycosylation; Pro5-aDG cells, alpha-DG glycosylation AlphaScreen (IIH6); 0% Pro5, 100% B10-LARGE cell signal; activation, % at 10 µM; 360,000 compounds, 0.22% hits; AID 624168;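 active means activation of at least 8% versus controls, or a plate z-score of at least 8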;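 further: Pro5 are CHO cells carrying HIG-tagged alpha-DG that lacks glycosylation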
# HNF4A DNA FP: change in binding of human HNF4 alpha to DNA | HNF4a-FITC DNA binding, fluorescence polarization, 1 h | activity change, % at 10 µM | 360,000 compounds, 0.3% hits; in the data active means activity change above about 30%, passing the limit was not always enough
# Rev-erbA mod: modulators of human Rev-erb alpha DNA binding; AID 1259318; P20393; Rev-erbα–FITC-DNA binding, fluorescence polarization, 90 min; 370,000 compounds, 0.79% hits; activity, % at 10 µM;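 active means activity above about 14%, limit read from the data; passing the limit was not always enough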;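 further: 0% = DMSO wells with 35 nM protein and 100% = DMSO wells with 750 nM protein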
# NR1D1 mod conf: confirmation of modulators of human Rev-erb alpha DNA binding; shares compounds with Rev-erbA mod; Rev-erb alpha FITC-DNA binding, fluorescence polarization, 90 min; activation, % at 25 µM; 3,000 compounds, 61% hits;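 active means activation at or above a set limit, or at least 3 SD above the negative control mean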;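 further: 0% = 35 nM protein with DMSO and 100% = 750 nM protein high control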
# RORg DNA counter: affects RORgamma DNA binding in a Rev-erb alpha counter-screen. purified RORgamma protein-FITC-DNA binding, fluorescence polarization. IC50, µM. 910 compounds, 8% hits. shares compounds with Rev-erbA mod;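 active means Compounds whose fitted half-maximal concentration for disrupting protein-DNA binding is below 10 micromolar; the record names Rev-erb in its text, so the target is in doubt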
# * marks the source's active call; other numbers are inactive results; i = inactive; . = not tested or not shown. A selection: hits, their analogues and other compounds. The true share with any hit is near 1.5%.
SMILES,CSN deneddyl inh,aDG glyco up,HNF4A DNA FP,Rev-erbA mod,NR1D1 mod conf,others
CCOC(=O)C1=C(C)N=c2s/c(=C\c3ccc(OCC(=O)O)cc3)c(=O)n2C1c1ccc(Cl)cc1 (stereo not drawn),32,0,6,-4,.,
Cc1ccc(Oc2nccc(-c3ccc(Cl)cc3)n2)cc1,-9,0,-10,47*,46*,RORg DNA counter=>40
COC(=O)c1cc2c(c3c4cc(OC)ccc4n(S(=O)(=O)c4cccc(C)c4)c13)C(=O)N(Cc1ccc(C(F)(F)F)cc1)C2,.,.,.,18*,8,
COc1ccc(S[C@]2(C(=O)N3CCN(c4ncccn4)CC3)CC(=O)N(c3ccc(C#N)cc3)[C@@H]2c2ccc(OC)cc2)cc1,.,.,.,7,.,
O=C(COCc1ccccc1)N1CC[C@H]2[C@H](CCCN2Cc2ccc(F)cc2)C1,.,.,.,-7,.,
COc1ccc(NC(=O)c2cc3c(=O)n4ccccc4nc3n2C)c(OC)c1,-7,0,1,8,.,
Cc1ccc2c(c1)C1CS(=O)(=O)N(Cc3ccc(F)cc3)CN1C2 (stereo not drawn),.,.,.,1,.,
O=[N+]([O-])c1cccnc1N/N=C/c1ccccc1O,-11,0,3,-4,.,
Oc1c(C=Nc2cccc3cccnc23)sc2ccccc12,.,.,.,26*,36*,RORg DNA counter=>40
CCCc1cc(=O)oc2cc(OCC(=O)NCc3cccs3)ccc12,8,0,5,5,.,
O=C(Cc1sc(-c2ccccc2Cl)nc1-c1ccccc1)Nc1ccccc1,-1,0,4,9,.,
COc1ccc(-n2nc3ccc(NS(C)(=O)=O)cc3n2)cc1Cl,5,0,2,23*,18*,
O=C(CCc1ccccc1)N[C@H]1[C@@H](OC(=O)C2CC2)CCC[C@@]12C(=O)N(Cc1ccccc1)c1ccccc12,.,.,.,-2,.,
CCCCNC(=O)Cn1cnc2sc(C(=O)OCC)c(C)c2c1=O,4,0,4,35*,8,
CN1CCc2c(sc(/N=C/c3c[nH]c4ccccc34)c2C#N)C1,70,0,77,6,.,
CCOC(=O)c1c(-c2cccs2)csc1NC(C)=O,-3,0,0,4,.,
N#Cc1ccc(C23CC4(C2)[C@H](CN(Cc2cccnc2)[C@@H]4c2ccccc2)C3c2ccccc2)cc1 (stereo partly drawn),-4,0,6,23*,29*,
Cc1cc(-c2ccccc2)[nH]c(=O)c1S(=O)(=O)c1ccc(Cl)cc1,-5,0,2,51*,21*,
CN1/C(=C\C(=O)COC(=O)c2ccco2)C(C)(C)c2ccccc21,2,0,3,-6,.,
O=C(NCc1ccc(-c2nc3ccccc3s2)cc1)c1ccc(Br)o1,3,0,3,21*,13,
COc1ccc2cc(C3CC(c4cccs4)=NN3C(C)=O)c(Cl)nc2c1 (stereo not drawn),-2,0,2,41*,32*,RORg DNA counter=>40
COc1cc(C(=O)Nc2nc(-c3ccc(Cl)cc3)c(C)s2)ccc1OCC(=O)Nc1ccc(F)cc1,-4,0,3,122*,125*,RORg DNA counter=>40
CC1(C)Cc2c(C#N)c(N)n(-c3ccccc3)c(=S)c2CO1,5,0,6,-5,.,
COc1cccc(CNC(=O)CCCn2c(=S)[nH]c3cc4c(cc3c2=O)OCO4)c1,4,0,1,86*,57*,RORg DNA counter=>40
Cc1nc2sc(C(c3ccc(C(C)C)cc3)N3CCN(CCO)CC3)c(O)n2n1 (stereo not drawn),3,0,-3,0,.,
SMILES,CSN deneddyl inh,aDG glyco up,HNF4A DNA FP,Rev-erbA mod,NR1D1 mod conf,others
O=c1[nH]cnc2c1sc1nc(-c3ccccc3)c3c(c12)CCCC3,4,0,-1,18*,9,
CCN1CCCCC(NC(=O)c2cc(OC)c(OC)c(OC)c2)C1=O (stereo not drawn),.,.,.,0,.,
O=C(Cn1nnc(-c2ccc(N3CCOCC3)cc2)n1)c1ccc(F)cc1,.,.,.,-4,.,
O=c1c2sc3nc(N4CCOCC4)c4c(c3c2ncn1-c1ccccc1)CCCC4,-1,0,0,3,.,
Cc1ccc2nc(NC(=O)c3ccc(OCC4CCCO4)cc3)sc2c1 (stereo not drawn),-2,3,-2,31*,14,
CCN1C(=O)[C@H]2[C@@H](c3ccc(-c4cc(C(C)=O)cs4)cc3)N3CCCC[C@@]3(C(=O)OC)[C@H]2C1=O,-5,0,1,30*,21*,
COc1ccc2sc(N(CCCN(C)C)C(=O)c3ccc(S(=O)(=O)N4CCc5ccccc5C4)cc3)nc2c1,3,0,5,-4,.,
COc1ccc(-c2nsc3c(N4CCCCC4)ncnc23)cc1,1,0,-4,20*,1,
Cc1ccc(-c2nnc(N3CCCCC3)c3ccccc23)cc1,4,0,-2,-1,.,
C/C(=N\NC(=O)COc1cccc(C)c1)c1ccc2ccccc2c1O,-1,1,2,217*,165*,RORg DNA counter=>40
CCC(=O)N1N=C(c2ccccc2)CC1c1ccccc1 (stereo not drawn),4,0,1,-1,.,
Cc1cccc(-c2cccc3c4c([nH]c23)[C@@H]2C[C@H](N(C)C(=O)NC3CCCCC3)[C@H]([C@H](C)O)CN2CC4)c1,.,.,.,0,.,
COc1ccc(CN2C(C(=O)NC3CCCC3)CSCCS2(=O)=O)cc1 (stereo not drawn),.,.,.,-1,.,
COc1ccccc1-c1cccc2c3c([nH]c12)[C@@H]1C[C@H]2[C@@H](CN1CC3)[C@H](C)ON2C,.,.,.,2,.,
O=C(c1cccs1)N1C(=O)c2cccc3cccc1c23,1,0,4,51*,42*,RORg DNA counter=>40
COC(=O)[C@H](C(C)C)N(CCc1cn(CC2CCCCC2)nn1)S(=O)(=O)c1ccccc1Br,.,.,.,3,.,
Cc1ccc(C(=O)N2N=C(c3ccccc3O)CC2c2ccccc2)cc1 (stereo not drawn),3,0,2,38*,25*,
COc1ccccc1N1C(=O)C2C(C(=O)c3ccccc3)=NN(c3ccccc3)C2C1=O (stereo not drawn),4,0,-3,-1,.,
S=c1nc[nH]c2c1sc1nc(-c3ccccc3)c3c(c12)CCCC3,6,0,2,16,.,
COc1ccccc1NC(=O)CSc1nc(N)c(C#N)cc1C#N,7,0,20,73*,65*,RORg DNA counter=>40
CCn1c(SCC(=O)Nc2cccc3ccccc23)nnc1-c1cccs1,.,.,.,-1,.,
O=C1CCC2(CCCCC2)N1CCCO,.,.,.,2,.,
Cc1ccc(-c2nc3ccc(Br)cn3c2Cc2cccc(Cl)c2)cc1,8,3,10,19*,10,
CCC[C@H]1[C@@H](NCc2cccs2)CC[C@@]23CCCN2C(=O)CCC[C@@H]13,.,.,.,21*,11*,
CCOc1ccc(-c2csc(NC(=O)c3cccc(N4C(=O)CCC4=O)c3)n2)cc1,3,1,3,24*,14*,
CCC1CCc2c(sc(NC(=O)c3cccnc3)c2C(N)=O)C1 (stereo not drawn),7,1,2,27*,6,
Cc1cc(C)c(Cn2c3ccccc3c3cnn(CC(=O)NCc4ccccn4)c(=O)c32)c(C)c1,13,0,3,39*,18*,
Cc1ccccc1NC(=O)N(C)[C@H]1C[C@H]2c3[nH]c4c(-c5ccccc5)cccc4c3CCN2C[C@H]1[C@H](C)O,.,.,.,6,.,
CCN(CC)S(=O)(=O)c1ccc2[nH]cc(C(=O)NCCCN3CCCCC3C)c(=O)c2c1 (stereo not drawn),6,0,2,27*,2,

# Screens from PubChem BioAssay.
